Rows were chosen to be rich in hits. Some 2% of all compounds tested hit in one or more screens of this group.
CRFR2-BP ag = CRF-BP/CRF-R2 complex agonism. HEK293 CRF-R2/CRF-BP, calcium dye fluorescence (FLIPR); percent of saturating CRF peptide response. activation, % at 13.2 µM. hit rate 0.46% among 350,000. AID 588473;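 active means activation of at least 50%, plus an integration ratio under a set limit after plate pattern correction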
zfTRPN1 agonist = zebrafish TRPN1 (NompC) channel agonism | HEK293 zebrafish TRPN1-YFP, Fluo-8 calcium fluorescence; 100% = response to 87 µM carbachol | activation, % at 3 µM | hit rate 0.18% among 220,000 | AID 1424;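 active means activation above its plate's cutoff, the mean activation of test wells on that plate plus 3 SD, cut at about 19% in these data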
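Material: zebrafish TRPN1-YFP in HEK293 cells; Doses: single test compound dose, 3 µM nominal, 0.3% DMSO; Timing: dye loading 1 h at 37 °C, then 30 min room temperature; Technique: intracellular calcium fluorescence with Fluo-8; Benchmarks: high carbachol 87 µM, low DMSO alone.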
TRPML3 agonist = agonists of human TRPML3 channel. Q8TDD5. HEK293 TRPML3-YFP, Fluo-8 calcium fluorescence; 100% = the carbachol control signal. activation, % at 3 µM. hit rate 0.29% among 220,000. AID 1448;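 active means activation above its plate's cutoff, the mean activation of the plate's test wells plus 3 SD, cut at about 12% in these data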
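system = HEK293 cells stably carrying human TRPML3-YFP | doses = one concentration, 3 µM nominal, 0.3% DMSO | timing = dye loading 1 h 37 °C then 30 min ambient, 125 s read | detection = Fluo-8 calcium dye fluorescence, ex 470-495, em 515-575 nm | benchmarks = high control carbachol 87 µM, low control DMSO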
GPR7 antagonist = blocks human GPR7 receptor signaling; P48145; GPR7-expressing cells, fluorescence antagonist assay; inhibition, % at 4.4 µM; hit rate 1.1% among 290,000; AID 1861; in the data active means inhibition above about 16%, passing the limit was not always enough;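 further: cells stimulated with the agonist NPW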
Target sequence (P48145 whole entry, looked up): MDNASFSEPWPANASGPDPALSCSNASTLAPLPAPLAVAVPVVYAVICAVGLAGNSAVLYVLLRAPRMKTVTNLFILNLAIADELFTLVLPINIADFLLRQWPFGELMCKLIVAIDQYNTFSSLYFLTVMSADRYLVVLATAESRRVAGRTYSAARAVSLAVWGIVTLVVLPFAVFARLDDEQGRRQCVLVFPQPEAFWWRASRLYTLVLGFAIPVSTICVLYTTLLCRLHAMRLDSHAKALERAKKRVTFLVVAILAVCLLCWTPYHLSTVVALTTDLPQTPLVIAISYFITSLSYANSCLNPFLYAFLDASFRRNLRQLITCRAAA
CRFBP-R2 block = blocks CRF-induced signaling of the CRF-BP/CRF-R2 complex | HEK293 CRF-R2/CRF-BP, CRF-induced calcium fluorescence | inhibition, % at 11.8 µM | hit rate 0.59% among 350,000;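 active means inhibition of the ligand-induced calcium signal above about 50% at the single tested concentration, limit read from the data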
A number is an active result; - = inactive; . = not tested or not shown.

SMILES	CRFR2-BP ag	zfTRPN1 agonist	TRPML3 agonist	GPR7 antagonist	CRFBP-R2 block
Cc1cc(C)cc(N2C(=O)/C(=C\c3ccc(N4CCN(C)CC4)o3)C(=O)NC2=S)c1	57.4	-	-	-	-
CCn1c(O)c(C=Nc2ccc(N3CCOCC3)cc2)c(=O)n(CC)c1=S	97.0	-	-	-	-
Cc1ccccc1N1C(=O)NC(=O)/C(=C\c2ccc3c(c2)CCCN3Cc2ccccc2)C1=O	57.9	-	-	-	-
Cc1ncc([N+](=O)[O-])n1CCOC(N)=O	-	-	-	-	67.3
CCN(CC)c1ccc(/C=C2\C(=O)NC(=S)N(C)C2=O)o1	57.9	-	-	-	-
CC(C)OCCCNC(=O)c1c(N)n(CC2CCCO2)c2nc3ccccc3nc12 (centres undefined)	-	-	-	15.4	-
Clc1cnc(Oc2ccc(Oc3ncc(Cl)cc3Cl)cc2)c(Cl)c1	-	-	-	-	72.0
c1ccc2c(c1)[IH]c1ccccc1-2	-	.	.	.	-
COC(=O)C1=C(c2ccc(OC(F)(F)F)cc2)C[C@@H]2CC[C@H]1N2C(=O)NCc1cc(C)oc1C(F)(F)F	-	.	.	.	-
O=C(CCl)Nc1nccs1	-	-	-	-	62.5
O=P(O)(O)CN1CCNCCN(CP(=O)(O)O)CCNCC1	-	.	.	.	-
CN1C(=O)C(=Cc2ccc(N3CCCCC3)o2)C(=O)N(C)C1=S	132.9	-	-	-	-
CN1C(=O)C(=Cc2ccc(SC3CCCCC3)o2)C(=O)N(C)C1=O	-	-	-	-	-
Nc1c2c(nc3ccccc13)CCN(Cc1ccccc1)C2	68.8	.	.	-	-
O=c1ccc2cc(O[C@@H]3O[C@H](CO)[C@@H](O)[C@H](O)[C@H]3O)c(O)cc2o1	-	.	.	.	-
CN(c1ccccc1)P(=O)(N1CC1)N1CC1	-	.	.	.	54.3
NC(=O)c1cc([N+](=O)[O-])cc([N+](=O)[O-])c1	-	.	.	.	-
C#CCOC(=O)C1=CCCN(C)C1	-	.	.	.	-
CCOC(=O)C1(c2ccccc2)CCN(CCc2ccc(NC(=O)CCC(=O)O)cc2)CC1	-	.	.	.	-
CCN(CC)c1ccc(C=C2C(=O)N(C)C(=S)N(C)C2=O)o1	88.1	-	-	-	-
CC1OC(C[N+](C)(C)C)CC1O (centres undefined)	-	.	.	.	-
CCC1(Cc2ccccc2)C(=O)NC(=S)N(C)C1=O (centres undefined)	-	.	.	.	-
COCC(=O)N1Cc2ccccc2-n2nncc2C1	-	.	.	.	-
COC(=O)C1=C(c2ccc(C(C)=O)cc2)C[C@@H]2CC[C@H]1N2C(=O)NCc1ccc(C(F)(F)F)cc1	67.6	.	.	.	-
COC(=O)C1=C(c2ccccc2)C[C@@H]2CC[C@H]1N2C(=O)NCc1ccc(C(F)(F)F)cc1	-	.	.	.	-
SMILES	CRFR2-BP ag	zfTRPN1 agonist	TRPML3 agonist	GPR7 antagonist	CRFBP-R2 block
CCN1C(=O)C(=C/C=C/c2ccco2)C(=O)N(CC)C1=S	50.0	-	-	-	-
Cc1cc(C=C(C#N)C#N)ccc1N1CCCC1	76.0	-	-	-	-
Cc1noc(C)c1COc1ccc(C(=O)NCC2(N(C)C)CCCCC2)cc1	-	.	.	.	-
C[CH2][Hg][S]c1ccccc1C(=O)O	-	.	.	.	-
CCOC(=O)c1c(C)n(Cc2ccccc2)c2ccc(OCC(O)CNC(C)(C)C)cc12 (centres undefined)	-	.	.	-	-
Cc1cccc(N2C(=O)NC(=O)/C(=C\c3ccc(N4CCOCC4)cc3)C2=O)c1	-	-	-	-	72.2
CC(C)(C)c1cc([N+](=O)[O-])cc(C(C)(C)C)c1O	68.0	-	-	-	63.2
O=C1NC(=O)C(=Cc2ccc(N3CCOCC3)o2)C(=O)N1	-	-	-	-	-
O=C1NC(=O)N(CCNc2ncc(C(F)(F)F)cc2Cl)C(=O)C1/C=N/OCc1c(F)cccc1Cl (centres undefined)	-	-	-	-	61.5
CCn1c(O)c(C=Nc2ccc(N3CCOCC3)c(Br)c2)c(=O)n(CC)c1=S	99.5	-	-	-	-
O=[N+]([O-])c1ccc(-[n+]2c(-c3ccccc3)cc(-c3ccccc3)cc2-c2ccccc2)cc1	69.3	.	.	-	-
C[C@@H]1CN([C@@H](C)CO)C(=O)CCCn2cc(nn2)CO[C@H]1CN(C)C(=O)Oc1ccc2ccccc2c1	-	.	.	.	-
Cc1cc(C(=O)Nc2ccccc2)nn1C(C)(C)C	-	-	-	-	-
O=C([O-])c1ccc(-[n+]2c(-c3ccccc3)cc(-c3ccccc3)cc2-c2ccccc2)cc1	-	.	.	.	-
CC(C)NC1C2CCC(CC2)C1(O)c1ccc(Cl)c(Cl)c1 (centres undefined)	-	.	.	.	-
O=P(Oc1ccccc1)(N1CCOCC1)N1CCOCC1	-	.	.	.	-
CC(NCc1ccc(Cl)c(Cl)c1)C(O)c1ccccc1 (centres undefined)	-	-	-	-	-
C[C@]12CCC3C(CC[C@H]4C[C@H](O)[C@H](O)C[C@]34C)C1CC[C@@H]2O (some centres undefined)	-	.	.	.	-
CCN(CC)c1ccc(/C=C2\C(=O)NC(=S)N(c3ccc(OC)cc3OC)C2=O)o1	-	.	.	.	-
Cc1cc(C(=O)Nc2ccc3c(c2)OCCO3)nn1C(C)(C)C	-	-	-	-	81.8
CN1C(=O)C[N+]([O-])=C(c2ccccc2)c2cc(Cl)ccc21	-	.	.	.	-
CCC(C)C1N=C(c2ccccc2)c2cc(Cl)ccc2N(CC(=O)NCc2ccco2)C1=O (centres undefined)	-	-	-	-	55.1
CC1=NCCc2c1[nH]c1cc(O)ccc21	220.4	.	.	.	-
COC(=O)C1C2c3ccccc3C(c3ccccc32)C1(C)C(=O)OC (centres undefined)	-	.	.	.	-
CN[C@@H]1C[C@@H](c2ccc(Cl)c(Cl)c2)c2ccccc21	.	-	-	46.8	.
SMILES	CRFR2-BP ag	zfTRPN1 agonist	TRPML3 agonist	GPR7 antagonist	CRFBP-R2 block
CC12CC(=O)C3C(CCC4CC(=O)C=CC43C)C1CCC2=O (centres undefined)	-	.	.	.	-
Oc1c(Cl)c(Cl)c(Cl)c(Cl)c1Cl	-	.	.	.	53.5
C=CC[C@@H](C)CC(=O)C(CCCN=[N+]=[N-])SOOc1ccccc1 (some centres undefined)	-	.	.	.	-
COC(=O)C(Cc1ccc(N(CCCl)CCCl)cc1)N=Cc1ccccc1O (centres undefined)	-	.	.	-	66.9
O=c1[nH]c(=S)n(-c2ccc(Cl)cc2)c(O)c1C=Nc1ccc(N2CCOCC2)cc1	52.9	-	-	-	-
COC(=O)C1=C(c2cccc(OCc3ccccc3)c2)C[C@@H]2CC[C@H]1N2C(=O)NCCN1CCOCC1	-	.	.	.	-
C[C@H]1OC[C@@H](C[N+](C)(C)C)O1	-	71.4	98.9	-	-
CNC1(c2ccc(F)cc2)CCCCC1	-	.	.	.	87.6
COC1C(C)OC(OC2CC(C)(O)Cc3cc4c(c(O)c32)C(=O)c2c(O)cc3c(c2C4=O)OC2OC3(C)C(O)C(N(C)C)C2O)C(OC)C1(C)OC (centres undefined)	198.1	.	.	.	-
COc1ccc(NC(=S)N2Cc3ccccc3-n3nncc3C2)c(OC)c1	-	.	.	.	-

High-throughput results: PubChem, several laboratories
